Measured values published in ChEMBL document CHEMBL1212742 (2010).
Converted amounts (≈) assume the structure as drawn.

What was measured:
Type in all cases: functional
[1] = test system: Mycobacterium tuberculosis; assay: Antimicrobial activity against wild type Mycobacterium tuberculosis 210 after 4 weeks; details: Mycobacterium tuberculosis, 210, 672 h
Method in brief: (§1)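 Isogenic embB mutants made by allelic exchange in strain 210. PCR-built fragments carried the codon of interest; double-crossover colonies were screened by molecular beacon assay and confirmed by direct embB sequencing. MICs of EMB, INH and RIF were determined by radiometric Bactec 460TB and 7H10 agar proportion, alongside parent 210.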

[2] = test system: Mycobacterium tuberculosis; assay: Antimicrobial activity against wild type Mycobacterium tuberculosis NJT210CGG-CAG after 4 weeks; details: 672 h; method in brief: as §1
[3] = test system: Mycobacterium tuberculosis; assay: Antimicrobial activity against wild type Mycobacterium tuberculosis 8C6 after 4 weeks by Bactec 460TB method; details: 8C6, 672 h
[4] = test system: Mycobacterium tuberculosis; assay: Antimicrobial activity against wild type Mycobacterium tuberculosis 8C6 after 4 weeks by 7H agar proportion method
Method in brief: (§2)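 EMB MIC by 7H10 agar proportion for clones selected from M. tuberculosis strain 210. About 10^9 cells from liquid culture (OD600 ~1.5, resuspended in 7H9) were plated on 7H10 with EMB at 8, 16 or 32 µg/ml final, incubated 37°C for 4 weeks. Colonies were subcultured in EMB-free 7H9 before testing, and embCAB was genotyped.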

[5] = test system: Mycobacterium tuberculosis; assay: Antimicrobial activity against wild type Mycobacterium tuberculosis 8C3 after 4 weeks by Bactec 460TB method; details: 8C3, 672 h
[6] = test system: Mycobacterium tuberculosis; assay: Antimicrobial activity against wild type Mycobacterium tuberculosis 8C2 after 4 weeks by Bactec 460TB method; details: 8C2, 672 h
Method in brief: (§3)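 EMB MIC by radiometric Bactec 460TB liquid method for clones from strain 210. The clones were selected on 7H10 containing 8, 16 or 32 µg/ml EMB final (~10^9 cells plated, 37°C, 4 weeks), then subcultured in 7H9 without EMB before MIC testing. embCAB was genotyped.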

[7] = test system: Mycobacterium tuberculosis; assay: Antimicrobial activity against wild type Mycobacterium tuberculosis 8C2 after 4 weeks by 7H agar proportion method; method in brief: as §2
[8] = test system: Mycobacterium tuberculosis; assay: Antimicrobial activity against wild type Mycobacterium tuberculosis 8C1 after 4 weeks by Bactec 460TB method; details: 8C1, 672 h; method in brief: as §3
[9] = test system: Mycobacterium tuberculosis; assay: Antimicrobial activity against wild type Mycobacterium tuberculosis 8C1 after 4 weeks by 7H agar proportion method; method in brief: as §2
[10] = test system: Mycobacterium tuberculosis; assay: Antimicrobial activity against wild type Mycobacterium tuberculosis 210 after 4 weeks by Bactec 460TB method; details: Mycobacterium tuberculosis, 210, 672 h
Method in brief: (§4)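 Parental M. tuberculosis strain 210 with no EMB exposure. EMB MIC determined in parallel by 7H10 agar proportion and radiometric Bactec 460TB.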

[11] = test system: Mycobacterium tuberculosis; assay: Antimicrobial activity against wild type Mycobacterium tuberculosis 210 after 4 weeks by 7H agar proportion method; method in brief: as §4
[12] = test system: Mycobacterium tuberculosis; assay: Antimicrobial activity against wild type Mycobacterium tuberculosis 16C10 after 4 weeks by 7H agar proportion method; method in brief: as §2
[13] = test system: Mycobacterium tuberculosis; assay: Antimicrobial activity against wild type Mycobacterium tuberculosis 16C10 after 4 weeks by Bactec 460TB method; details: 16C10, 672 h; method in brief: as §3
[14] = test system: Mycobacterium tuberculosis; assay: Antimicrobial activity against wild type Mycobacterium tuberculosis 16C12 after 4 weeks by 7H agar proportion method; method in brief: as §2
[15] = test system: Mycobacterium tuberculosis; assay: Antimicrobial activity against wild type Mycobacterium tuberculosis 16C12 assessed as inhibition of growth after 4 weeks by Bactec 460TB method; details: 16C12, 672 h; method in brief: as §3

SMILES | MIC [1] | MIC [2] | MIC [3] | MIC [4] | MIC [5] | MIC [6] | MIC [7] | MIC [8] | MIC [9] | MIC [10] | MIC [11] | MIC [12] | MIC [13] | MIC [14] | MIC [15]
CO[C@H]1/C=C/O[C@@]2(C)Oc3c(C)c(O)c4c(O)c(c(/C=N/N5CCN(C)CC5)c(O)c4c3C2=O)NC(=O)/C(C)=C\C=C\[C@H](C)[C@H](O)[C@@H](C)[C@@H](O)[C@@H](C)[C@H](OC(C)=O)[C@@H]1C [RIFAMPIN] | 0.05 µg/mL (≈ 0.0608 µM) | 0.05 µg/mL (≈ 0.0608 µM) |  |  |  |  |  |  |  |  |  |  |  |  | 
NNC(=O)c1ccncc1 [ISONIAZID] | 0.05 µg/mL (≈ 0.365 µM) | 0.05 µg/mL (≈ 0.365 µM) |  |  |  |  |  |  |  |  |  |  |  |  | 
CC[C@@H](CO)NCCN[C@@H](CC)CO [ETHAMBUTOL] | 2 µg/mL (≈ 9.79 µM) | 2 µg/mL (≈ 9.79 µM) | 2 µg/mL (≈ 9.79 µM) | 4 µg/mL (≈ 19.6 µM) | 4 µg/mL (≈ 19.6 µM) | 4 µg/mL (≈ 19.6 µM) | 8 µg/mL (≈ 39.2 µM) | 2 µg/mL (≈ 9.79 µM) | 6 µg/mL (≈ 29.4 µM) | 2 µg/mL (≈ 9.79 µM) | 2 µg/mL (≈ 9.79 µM) | 6 µg/mL (≈ 29.4 µM) | 2 µg/mL (≈ 9.79 µM) | 8 µg/mL (≈ 39.2 µM) | 3 µg/mL (≈ 14.7 µM)
